Results: paper PMC5594746 (Journal of biomolecular screening, 2016)

How the values were obtained:
V2R = details: regardless of species tested; cited from earlier work
[1] = tested on: NDI associated V2R mutants; details: cited from earlier work
V2R + DOX = assay: V2R + Dox cAMP counterscreen; format: cell-based; details: Tet minus promoter inactive, no receptor protein made
Summary of the method: (§1)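 Cryopreserved cells carrying tet-regulated hV2R L83Q were thawed and plated at 2,000/well in growth medium. Compound was pin-added (0.4% DMSO), then incubated 17 h at 37 °C, 5% CO2. Cells were stimulated with 5 μM vasopressin (final) in serum-free medium containing 2.5 mM IBMX for 2 h. After 10 min at room temperature, cAMP-Glo was added (19 min), then Kinase-Glo (10 min). Luminescence, inversely proportional to cAMP, was read.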

mutant hV2R [L83Q] = mutant hV2R [L83Q] (Homo sapiens, UniProt P30518, L83Q); assay: V2R pharmacoperone cAMP luminescence; format: cell-based; details: for activity as powder (active = EC50 ≤ 5 μM): de novo powder samples, titration assay, tested for the first time as powders
Summary of the method: as §1

Row | Compound | activity as powder (active = EC50 ≤ 5 μM) (mutant hV2R [L83Q]) | further results
1 | CCOc1ccc2c(c1)C1(CCC(OCCN3CCOCC3)CC1)C(=O)N2S(=O)(=O)c1ccc(C(=O)NC(C)(C)C)cc1OC (stereo not shown) [SR121463] |  | Ki (V2R): low nanomolar; number of NDI associated V2R mutants on which active [1]: at least 8; response of + Dox cells (V2R + DOX): non-responsive
2 | CCN(CC)S(=O)(=O)c1ccc(C(=O)Nc2nc3ccc(Cl)cc3s2)cc1 [SR-01000392254] | lack of activity | 
3 | COc1ccc2nc(NC(=O)c3ccc(S(=O)(=O)N4CCCCC4)cc3)sc2c1 [SR-01000393329] | lack of activity | 
4 | Cc1ccc2nc(NC(=O)c3cc(I)ccc3Cl)sc2c1 [SR-01000405773] | lack of activity | 
5 | O=C(Nc1nc2ccc(F)cc2s1)c1ccc(S(=O)(=O)N2CCCCC2)cc1 [SR-01000442043] | lack of activity | 
6 | COc1ccc(-c2csc(NC(=O)c3ccc(S(=O)(=O)N4CC(C)CC(C)C4)cc3)n2)cc1C (stereo not shown) [SR-01000443595] |  | EC50 (mutant hV2R [L83Q]; de-novo powder sample, CRC format): 0.07 µM
7 | Cc1ccc2nc(NC(=O)c3cccc(Cl)c3)sc2c1 [SR-01000461570] | lack of activity | 
8 | CN[C@@H]1C[C@H]2O[C@@](C)([C@@H]1OC)n1c3ccccc3c3c4c(c5c6ccccc6n2c5c31)C(=O)NC4 [staurosporine, reference compound] |  | % activation, primary screen (mutant hV2R [L83Q]; singlicate, nominal 5.22 μM, normalized to SR121463 high control): ≤ −50%
